{
  "source": "PubChem BioAssay AID617",
  "about": "(SRMLSC, 2007)",
  "data": [
    {"tested_on": "E. coli BW25113 ΔtolC growth inhibition, OD615", "test": "growth inhibitors of E. coli tolC mutant, dose response, strain BW25113 ΔtolC::kan (AID 617)", "outline": "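Material: E. coli BW25113 ΔtolC::kan bacteria; input: inoculum from 1:1000-diluted 1.5 h subculture; medium: kanamycin-containing LB broth, 50 µg/mL; dosing: compounds in serially diluted dose-response series; incubation: 20 h exposure at 37 °C; measured by: absorbance at 615 nm; control set: chloramphenicol control, 30 µM final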", "units": {"IC50": "µM"}, "values": [
      {"smiles": "Clc1cccc(NCc2nnc(SCc3ccccc3)o2)c1", "IC50": 9.57},
      {"smiles": "CCN1/C(=C(\\O)c2ccccc2)C(=O)c2ccccc2S1(=O)=O", "IC50": 4.56},
      {"smiles": "O=C(Nc1nc(SCc2ccc(F)cc2)ns1)c1ccco1", "IC50": 4.2},
      {"smiles": "O=C(N1CCN(c2ccccn2)CC1)N1c2ccccc2Sc2ccccc21", "IC50": 19.4},
      {"smiles": "CCC(C)(C)n1nnnc1C(c1cc2ccc(OC)cc2[nH]c1=O)N1CCc2ccccc2C1", "note": "(configuration not stated)", "IC50": 17.1},
      {"smiles": "CC1CCCCN1c1nc(-c2ccncc2)nc2ccccc12", "note": "(configuration not stated)", "IC50": 12},
      {"smiles": "Cc1cccc(N2CCN(C(=O)Cc3c(C(=O)O)[nH]c4ccc(Cl)cc34)CC2)c1C", "IC50": 7.52},
      {"smiles": "Cc1cc(N2C3CCC2CC(O)(c2ccc(F)cc2)C3)nc(-c2ccccc2)n1", "note": "(configuration not stated)", "IC50": 7.11},
      {"smiles": "CCn1c(SCC(=O)Nc2nc(-c3ccccc3)cs2)nnc1-c1ccccc1O", "IC50": 6.69},
      {"smiles": "CCCCNC(=O)c1sc(=S)n2c1[nH]c(=O)c1ccccc12", "IC50": 0.54},
      {"smiles": "C(=C\\c1ccccc1)/CSc1nnc(-c2ccccn2)n1Cc1ccco1", "IC50": 12},
      {"smiles": "CCOC(=O)c1c(NC(=O)CN2CCCCC2)sc2c1CCN(C(=O)OCC)C2", "IC50": 10.7},
      {"smiles": "Cc1cc(S(=O)(=O)N2CCN(c3ccccc3C)CC2)ccc1F", "IC50": 14.6},
      {"smiles": "CSc1nc2ccc(NS(=O)(=O)c3ccc(Cl)s3)cc2s1", "IC50": 0.72},
      {"smiles": "Clc1ccc2nc(CN3CCCc4ccccc43)cn2c1", "IC50": 25.8},
      {"smiles": "COc1ccc(-c2noc(CN3CCC(Cc4ccccc4)CC3)n2)cc1", "IC50": 17.2},
      {"smiles": "Cn1c(=O)c2c(SCc3cccnc3)nc(CC(C)(C)C)nc2n(C)c1=O", "IC50": 8.18},
      {"smiles": "CCOC(=O)c1ccc(N2C(=O)c3n[nH]c(C)c3C2c2ccc(OC)cc2OC)cc1", "note": "(configuration not stated)", "IC50": 16.8},
      {"smiles": "Cn1c(NC(=O)c2ccccc2NC(=O)C(C)(C)C)nc2ccccc21", "IC50": 9.13},
      {"smiles": "C=C(C)COc1ccc(-c2nc(N)ncc2-c2ccc(OC)cc2)c(O)c1", "IC50": 10.2},
      {"smiles": "Cc1ccc(-n2c(C)cc(C3N=C(N)Nc4nc5ccccc5n43)c2C)c(C)c1", "note": "(configuration not stated)", "IC50": 6.62},
      {"smiles": "CN(C)c1ccc(C2C=C(c3ccc(Cl)cc3OC(F)F)Nc3ncnn32)cc1", "note": "(configuration not stated)", "IC50": 1.95},
      {"smiles": "CC(=O)c1sc(NC(=O)C2(F)C(F)(F)C(F)(F)C(F)(F)C(F)(F)C2(F)F)nc1C", "IC50": 0.92},
      {"smiles": "CCC1(C)Cc2ccccc2-c2nc3n(c(=O)c21)CCCCC3", "note": "(configuration not stated)", "IC50": 15.8},
      {"smiles": "COc1ccc(NS(=O)(=O)c2ccc3c(c2)Cc2ccccc2-3)cn1", "IC50": 10.7},
      {"smiles": "Cc1cc(C)c(C#N)c(SCS(=O)c2ccc(C(C)(C)C)cc2)n1", "note": "(configuration not stated)", "IC50": 40.1},
      {"smiles": "CCCCCCOC(=O)C(C#N)c1nc2ccccc2nc1N1CCN(C)CC1", "note": "(configuration not stated)", "IC50": 12.9},
      {"smiles": "CCOC(=O)c1c(C)n(C)c2ccc(OCC(O)Cn3nc(C)c(Br)c3C)cc12", "note": "(configuration not stated)", "IC50": 5.74},
      {"smiles": "CCCOc1ccccc1C1CC(=O)Nc2cc3c(cc21)OCCO3", "note": "(configuration not stated)", "IC50": 24.1},
      {"smiles": "CCC(C(=O)Nc1ccccc1OC)n1c(C(=O)OC)cc2ccsc21", "note": "(configuration not stated)", "IC50": 10.9},
      {"smiles": "CCOc1ccc2[nH]c3c(N4CCN(c5ccccn5)CC4)ncnc3c2c1", "IC50": 12.2},
      {"smiles": "CCOc1cc(S(=O)(=O)N2CCN(Cc3ccccc3)CC2)ccc1Br", "IC50": 19.3},
      {"smiles": "CC1CCCN(c2ccc(C(=O)NCCc3ccccc3)cn2)C1", "note": "(configuration not stated)", "IC50": 49.4},
      {"smiles": "Cc1ccc(-c2nnc(SCC(=O)N3CC(C)CC(C)C3)o2)cc1C", "note": "(configuration not stated)", "IC50": 12.9},
      {"smiles": "COc1ccccc1-c1cc(C(=O)NC(C)c2ccccc2)no1", "note": "(configuration not stated)", "IC50": 37.7},
      {"smiles": "CC1CCCCN1C(=O)CSc1nc(C2CC2)nc2c1cnn2-c1ccccc1", "note": "(configuration not stated)", "IC50": 12.3},
      {"smiles": "CCOC(=O)c1cnc(-n2nc(C)cc2C)nc1Nc1ccc(N(C)C)cc1", "IC50": 13.7},
      {"smiles": "c1ccc(-c2noc(-c3cccc4ccccc34)n2)cc1", "IC50": 101},
      {"smiles": "COC(=O)c1c(NC(=O)CCc2ccc(C)o2)sc(C)c1C", "IC50": 26.8},
      {"smiles": "CCCc1nc(SC2CCCC2)c2c(=O)n(C)c(=O)n(C)c2n1", "IC50": 13.6},
      {"smiles": "Cc1cccc(-c2cc3nc4c(c(N5CCOCC5)n3n2)CCCC4)c1", "IC50": 16},
      {"smiles": "COc1ccc(CN(Cc2cc3cc4c(cc3[nH]c2=O)OCO4)C(=O)NC2CCCCC2)cc1", "IC50": 20.2},
      {"smiles": "CSc1nc2ccc(NS(=O)(=O)c3ccc4c(c3)OCCO4)cc2s1", "IC50": 2.88},
      {"smiles": "Cc1ccc(NC(=O)c2nnn(-c3cc(C)cc(C)c3)c2N)cc1", "IC50": 21.9},
      {"smiles": "Brc1cc(Br)c2ncnc(N3CCCCC3)c2c1", "IC50": 34.6},
      {"smiles": "O=C(COc1ccccc1)Nc1nnc(-c2ccc(Cl)s2)o1", "IC50": 1.86},
      {"smiles": "O=C(c1ccc(COc2ccccc2Br)o1)N1CCCCCC1", "IC50": 98.8},
      {"smiles": "CC(C)c1nc(N2CCN(C(=O)c3ccco3)CC2)c2c3c(sc2n1)CCCC3", "IC50": 13.6},
      {"smiles": "N#CC1=C(SCC(=O)NC23CC4CC(CC(C4)C2)C3)NC(=O)C(C#N)C12CCCCC2", "note": "(configuration not stated)", "IC50": 4.11},
      {"smiles": "O=C1C2=C(Nc3ccccc3SC2c2ccco2)c2ccccc21", "note": "(configuration not stated)", "IC50": "< 0.2"},
      {"smiles": "CC(C)(C)C1CCC2(CC1)C(C#N)=C(SCC(=O)NC1CCCCC1)NC(=O)C2C#N", "note": "(configuration not stated)", "IC50": 6.1},
      {"smiles": "N=C(N)c1c(O)n(C2CCCCC2)c(=O)n(C2CCCCC2)c1=O", "IC50": 5.79},
      {"smiles": "CCOc1ccc(N(CC(=O)Nc2cccc(OC)c2)S(=O)(=O)c2c(C)noc2C)cc1", "IC50": 22.8},
      {"smiles": "COC(=O)c1cc(C(=O)CSc2nc(C)cc(C)n2)ccc1O", "IC50": 4.31},
      {"smiles": "O=C(Nc1nnc(-c2ccccc2)o1)c1ccc(Cl)cc1", "IC50": 0.17},
      {"smiles": "CCCN(CCC)c1nc(NC2CCN(C(=O)OCC)CC2)nc(OC)n1", "IC50": 12.4},
      {"smiles": "C=CCN(CC=C)S(=O)(=O)c1ccc2nc(NC(=O)C(C)C)sc2c1", "IC50": 6.66},
      {"smiles": "Cc1cccc(N2CCN(C(=O)c3ccc(NS(=O)(=O)c4c(C)noc4C)cc3)CC2)c1C", "IC50": 16.2},
      {"smiles": "Clc1ccc(COC(Cn2ccnc2)c2ccc(Cl)cc2Cl)cc1", "note": "(configuration not stated)", "IC50": 2.27},
      {"smiles": "Cc1sc(NC(=O)c2ccco2)c(CN2CCN(c3ccccn3)CC2)c1C", "IC50": 9.55},
      {"smiles": "O=C(Nc1ccc(Cl)c(Cl)c1)N1CCSC1c1ccco1", "note": "(configuration not stated)", "IC50": 5.12},
      {"smiles": "Cc1c(-c2nc(N)nc(Nc3ccccc3)n2)oc2ccccc12", "IC50": 12.3},
      {"smiles": "COc1ccc(C2CC(c3ccccc3)n3nc(NC(=O)c4cccs4)nc3N2)cc1", "note": "(configuration not stated)", "IC50": 8.18},
      {"smiles": "COc1cc(-c2nc(Cc3ccccc3Cl)no2)cc(OC)c1OC", "IC50": 11.5},
      {"smiles": "CCc1c(C)nc2cc(-c3cc(OC)cc(OC)c3)nn2c1N1CCCC1", "IC50": 25.5},
      {"smiles": "COc1ccc(S(=O)(=O)N(Cc2cccs2)C2CCCC2)cc1", "IC50": 8.13},
      {"smiles": "C#CCSc1nnc(-c2cccc3ccccc23)o1", "IC50": 12.2},
      {"smiles": "CCCOC(=O)c1ccc(Oc2c(-c3ccc(O)cc3O)n[nH]c2C)cc1", "IC50": 3.26},
      {"smiles": "CC1CC(C)CN(c2ncnc3c2cnn3Cc2ccc(Cl)cc2)C1", "note": "(configuration not stated)", "IC50": 6.08},
      {"smiles": "OCCn1c(-c2ccc3c(c2)OCO3)csc1=Nc1ccccc1", "IC50": 23.5},
      {"smiles": "OC1(c2cccc(C(F)(F)F)c2)CCN(c2ncnc3c2[nH]c2ccc(F)cc23)CC1", "IC50": 1.58},
      {"smiles": "COc1ccc(OC)c(C(=O)COC(=O)c2cc(C)oc2C)c1", "IC50": 25.1},
      {"smiles": "COc1cc(C2C(C(=O)c3ccc(C)o3)=C(O)C(=O)N2c2cc(C)on2)cc(Br)c1O", "note": "(configuration not stated)", "IC50": 24.7},
      {"smiles": "CCCc1nc(SCC(=O)N2CCC(Cc3ccccc3)CC2)c2c(=O)n(C)c(=O)n(C)c2n1", "IC50": 11.2},
      {"smiles": "O=S(=O)(Nc1nc2ccccc2nc1NCc1ccco1)c1ccccc1", "IC50": 8.89},
      {"smiles": "c1ccc(-c2oc3ncnc(NCCN4CCOCC4)c3c2-c2ccccc2)cc1", "IC50": 11.8},
      {"smiles": "CC(C)Cc1cc(C(=O)Nc2sc3c(c2C#N)CCCC3)no1", "IC50": 8.44},
      {"smiles": "O=C(Nc1ccc(N2CCN(C(=O)c3ccco3)CC2)c(Cl)c1)c1cccs1", "IC50": 12.3},
      {"smiles": "CC(C)C1O/C(=N/C(=O)Nc2ccc(Cl)c(Cl)c2)NC1=O", "note": "(configuration not stated)", "IC50": 2.07},
      {"smiles": "CCCN(CCC)c1nc2ccccc2nc1C(C#N)C(=O)OCCOC", "note": "(configuration not stated)", "IC50": 15.7},
      {"smiles": "O=C(C1CC1)N1CCc2cc(S(=O)(=O)NCCC3=CCCCC3)ccc21", "IC50": 17.7},
      {"smiles": "Fc1cccc(-c2cc3nc4c(c(N5CCOCC5)n3n2)CCCC4)c1", "IC50": 18.4}
    ]}
  ]
}
